Activity calls are given as the source filed them. The calls are words filed in the database; no cut-off is given here.
How the values were obtained:
[1] = test system: HL-60; test: Induction of cell death in human HL60 cells assessed as late apoptotic cells at 2 uM after 24 hrs by FDA/PI staining based flow cytometer (reference value: 0.01%); format: functional
[2] = test system: Nucleic Acid; test: Binding affinity to calf thymus DNA assessed as bathochromic shift at 25 uM by UV-visible spectrophotometry; format: nucleic-acid assay; conditions: Bos taurus
In short: (§1)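 Absorption spectra were taken in 0.01 M Tris buffer, pH 7.4. Compounds were diluted from DMSO stock to a final 25 µM. Sonicated calf thymus DNA in TE buffer was added at 0–30 µM bp, with concentration set by A260. Shift of λmax (free vs bound) and % hypochromicity were recorded.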

[3] = test system: L1210; test: Cytotoxicity against mouse L1210 cells after 48 hrs by MTT assay; format: functional, cell-based; conditions: L1210, 48 h
In short: (§2)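 HL-60, L1210 and A2780 cells were grown in RPMI 1640 with 10% FBS, penicillin and streptomycin at 37 °C, 5% CO₂; HL-60 and A2780 medium also had 2 mM glutamine. Cells were exposed to 0–30 µM for 48 or 72 h. Viability was read by MTT microculture tetrazolium assay and IC50 was determined.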

[4] = test system: A2780; test: Drug uptake in human A2780 cells at 5 uM after 4 hrs by Hoechst staining based fluorescence microscopy; format: ADME, cell-based; conditions: a2780, 4 h
[5] = test system: HL-60; test: Induction of cell death in human HL60 cells assessed as necrotic cells at 4 uM after 24 hrs by FDA/PI staining based flow cytometer (reference value: 5.87%); format: functional
[6] = test system: HL-60; test: Cell cycle arrest in human HL60 cells assessed as accumulation at sub G0 phase at 1 uM after 48 hrs by propidium iodide staining based flow cytometry (reference value: 1.93%); format: functional
[7] = test system: HL-60; test: Cell cycle arrest in human HL60 cells assessed as accumulation at G2 phase at 0.5 uM after 48 hrs by propidium iodide staining based flow cytometry (reference value: 12.90%); format: functional
[8] = test system: HL-60; test: Cytotoxicity against human HL60 cells after 72 hrs using trypan blue exclusion staining by DCC method; format: functional, cell-based; conditions: HL-60, 72 h
In short: (§3)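 For trypan blue dye-exclusion direct cell counting, HL-60 cells were seeded at 1 × 10⁵ cells/mL. Compound at 0–10 µM, or 1% DMSO control, was added after 24 h. Viable counts were taken after 24, 48 and 72 h. IC50 (50% inhibition of viability) came from growth curves, as mean ± S.D., n = 3.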

[9] = test system: Nucleic Acid; test: Binding affinity to calf thymus DNA assessed as melting temperature at 5 uM at pH 7.1 by thermal denaturation assay; format: nucleic-acid assay; conditions: Bos taurus
[10] = test system: A2780; test: Cytotoxicity against human A2780 cells after 48 hrs by MTT assay; format: functional, cell-based; conditions: A2780, 48 h; in short: as §2
[11] = test system: HL-60; test: Induction of cell death in human HL60 cells assessed as necrotic cells at 2 uM after 24 hrs by FDA/PI staining based flow cytometer (reference value: 5.87%); format: functional
[12] = test system: HL-60; test: Cytotoxicity against human HL60 cells after 72 hrs by MTT assay; format: functional, cell-based; conditions: HL-60, 72 h; in short: as §2
[13] = test system: HL-60; test: Cytotoxicity against human HL60 cells after 48 hrs using trypan blue exclusion staining by DCC method; format: functional, cell-based; conditions: HL-60, 48 h; in short: as §3
[14] = test system: HL-60; test: Cytotoxicity against BSO pretreated human HL60 cells assessed as cell viability at 1 uM treated 6 hrs after BSO addition measured after 48 hrs by trypan blue exclusion assay; format: functional, cell-based
In short: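 HL-60 cells were pretreated 6 h with L-buthionine-sulfoximine (10 µM), then exposed to 1.5, 3.0 or 1.0 µM compound for 48 h. Viable cells were counted by trypan blue staining and expressed as percentage of all cells.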

[15] = test system: A2780; test: Cytotoxicity against human A2780 cells after 72 hrs by MTT assay; format: functional, cell-based; conditions: A2780, 72 h; in short: as §2
[16] = test system: HL-60; test: Induction of cell death in human HL60 cells assessed as viable cells at 4 uM after 24 hrs by FDA/PI staining based flow cytometer (reference value: 90.16%); format: functional; conditions: HL-60, 24 h, read-out: Activity
[17] = test system: HL-60; test: Drug uptake in human HL60 cells at 5 uM after 4 hrs by Hoechst staining based fluorescence microscopy; format: ADME, cell-based; conditions: hl-60, 4 h
In short: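 HL-60 cells were exposed to 5 µM for 4 h at 37 °C, 5% CO₂, then washed in PBS. Intrinsic blue fluorescence was viewed by optical and fluorescence microscopy. Untreated control cells were stained with Hoechst 33342 (10 µM, 10 min).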

[18] = test system: Nucleic Acid; test: Ratio of acridine orange K to compound K for calf thymus DNA by spectrofluorimetry based McGhee von Hippel method; format: nucleic-acid assay; conditions: Bos taurus
[19] = test system: Nucleic Acid; test: Binding affinity to calf thymus DNA assessed as binding constant by spectrofluorimetry based McGhee von Hippel method; format: nucleic-acid assay; conditions: Bos taurus
In short: (§4)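 Fluorescence titration used compound at 26.7 µM in 0.01 M Tris buffer (pH 7.4, 24 °C). ctDNA was added stepwise from 0 to 32 µM bp at 2 µM intervals until spectra stopped changing. Excitation was 384 nm and emission was read at 410–470 nm. Binding constant K was derived by the McGhee–von Hippel method from Scatchard plot data.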

[20] = test system: Nucleic Acid; test: Binding affinity to calf thymus DNA assessed as hypochromicity at 25 uM by UV-visible spectrophotometry; format: nucleic-acid assay; conditions: Bos taurus; in short: as §1
[21] = test system: HL-60; test: Induction of cell death in human HL60 cells assessed as late apoptotic cells at 4 uM after 24 hrs by FDA/PI staining based flow cytometer (reference value: 0.01%); format: functional
[22] = test system: HL-60; test: Cell cycle arrest in human HL60 cells assessed as accumulation at S phase at 0.5 uM after 48 hrs by propidium iodide staining based flow cytometry (reference value: 38.96%); format: functional
[23] = test system: HL-60; test: Induction of cell death in human HL60 cells assessed as viable cells at 2 uM after 24 hrs by FDA/PI staining based flow cytometer (reference value: 90.16%); format: functional; conditions: HL-60, 24 h, read-out: Activity
[24] = test system: HL-60; test: Induction of oxidative stress in BSO pretreated human HL60 cells assessed as superoxide production at 5 uM treated 6 hrs after BSO addition measured after 1 hr by DHE dye fluorescence microscopy; format: functional, cell-based
In short: (§5)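 HL-60 cells (4 × 10⁵) were cultured 24 h at 37 °C, then given 5 µM for 1 h, with or without 6 h pretreatment with 10 µM L-buthionine-sulfoximine. Dihydroethidium (20 µM) was then added for 20 min at 37 °C. Cells were washed in PBS and superoxide was viewed by fluorescence microscopy. Menadione served as positive control.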

[25] = test system: HL-60; test: Induction of oxidative stress in human HL60 cells assessed as superoxide production at 5 uM after 1 hr by DHE dye based fluorescence microscopy; format: functional, cell-based; in short: as §5
[26] = test system: HL-60; test: Cell cycle arrest in human HL60 cells assessed as accumulation at sub G0 phase at 0.5 uM after 48 hrs by propidium iodide staining based flow cytometry (reference value: 1.93%); format: functional
[27] = test system: Nucleic Acid; test: Binding affinity to calf thymus DNA assessed as intercalation at 26.7 uM by fluorometric titration analysis; format: nucleic-acid assay; conditions: Bos taurus; in short: as §4
[28] = test system: Nucleic Acid; test: Ratio of proflavine K to compound K for calf thymus DNA by spectrofluorimetry based McGhee von Hippel method; format: nucleic-acid assay; conditions: Bos taurus
[29] = test system: HL-60; test: Decrease in intracellular glutathione level in human HL60 cells at 1 uM after 2 to 24 hrs by spectrophotometric analysis; format: functional, cell-based
[30] = test system: HL-60; test: Induction of necrosis in human HL60 cells assessed as cell shrinking at 2.5 uM after 24 hrs by propidium iodide staining based fluorescence microscopy; format: functional
[31] = test system: HL-60; test: Cell cycle arrest in human HL60 cells assessed as accumulation at G2 phase at 1 uM after 48 hrs by propidium iodide staining based flow cytometry (reference value: 12.90%); format: functional
[32] = test system: HL-60; test: Cell cycle arrest in human HL60 cells assessed as accumulation at G1 phase at 1 uM after 48 hrs by propidium iodide staining based flow cytometry (reference value: 48.14%); format: functional
[33] = test system: Nucleic Acid; test: Ratio of daunomycin K to compound K for calf thymus DNA by spectrofluorimetry based McGhee von Hippel method; format: nucleic-acid assay; conditions: Bos taurus
[34] = Binding affinity to NAC assessed as second order rate constant at 1 mM at pH 6.5 after 10 mins by UV-visible spectrophotometry
In short: (§6)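 Reaction with N-acetyl-L-cysteine was run in 100 mM Tris/HCl containing 50% DMSO at 25 °C, with final 2c at 20 µM and NAC at 1 mM. pH was 6.0, 6.5 or 7.0. Spectral change was monitored by UV–vis, with the mixture held 10 min. Second-order rate constants k2 (M⁻¹ s⁻¹) are reported.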

[35] = test system: HL-60; test: Induction of cell death in human HL60 cells assessed as early apoptotic cells at 4 uM after 24 hrs by FDA/PI staining based flow cytometer (reference value: 3.96%); format: functional
[36] = test system: HL-60; test: Cytotoxicity against human HL60 cells after 48 hrs by MTT assay; format: functional, cell-based; conditions: HL-60, 48 h; in short: as §2
[37] = test system: L1210; test: Cytotoxicity against mouse L1210 cells after 72 hrs by MTT assay; format: functional, cell-based; conditions: L1210, 72 h; in short: as §2
[38] = test system: HL-60; test: Cell cycle arrest in human HL60 cells assessed as accumulation at S phase at 1 uM after 48 hrs by propidium iodide staining based flow cytometry (reference value: 38.96%); format: functional
[39] = Binding affinity to NAC assessed as second order rate constant at 1 mM at pH 6 after 10 mins by UV-visible spectrophotometry; in short: as §6
[40] = Binding affinity to NAC assessed as second order rate constant at 1 mM at pH 7 after 10 mins by UV-visible spectrophotometry; in short: as §6
[41] = test system: HL-60; test: Cell cycle arrest in human HL60 cells assessed as accumulation at G1 phase at 0.5 uM after 48 hrs by propidium iodide staining based flow cytometry (reference value: 48.14%); format: functional
[42] = test system: HL-60; test: Drug uptake in human HL60 cells at 10 uM after 10 to 60 mins by RP-HPLC analysis; format: ADME, cell-based; conditions: hl-60, 10 µM
In short: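 HL-60 cells (2 × 10⁶/mL) were exposed to 10 µM for 10 or 60 min, washed twice in PBS and extracted with methanol (1 h, 4 °C). Extract was centrifuged at 6700 × g and injected (20 µL) onto a C18 RP-HPLC column. Mobile phase was methanol/50 mM ammonium formate 80:20, pH 4.5, at 0.5 mL/min and 25 °C, with detection at 370 nm.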

[43] = test system: NIH3T3; test: Cytotoxicity against mouse NIH/3T3 cells after 72 hrs by MTT assay; format: cell-based; conditions: NIH3T3, 72 h
[44] = test system: HL-60; test: Induction of cell death in human HL60 cells assessed as early apoptotic cells at 2 uM after 24 hrs by FDA/PI staining based flow cytometer (reference value: 3.96%); format: functional

For COC(=O)/C=C1\S/C(=N\c2c3ccccc3nc3ccccc23)N(c2ccc(Br)cc2)C1=O, the Activity [1] was 0.03%, the Activity [2] was “Active” and the IC50 [3] was 1700 nM. For the same molecule, the Drug uptake [4] was “Active”, the Activity [5] was 62.62% and the Activity [6] was 25.85%. For the same molecule, the Activity [7] was 10.56%, the IC50 [8] was 900 nM and the Tm [9] was 81 °C. The IC50 [10] was 12500 nM, the Activity [11] was 22.87% and the IC50 [12] was 1300 nM. For the same molecule, the IC50 [13] was 1600 nM, the Activity [14] was “Active” and the IC50 [15] was 7700 nM. The viability at 4 µM [16] was 17.8%, the Drug uptake [17] was “Active” and the Ratio [18] was 10. The K [19] was 5.89 ×10⁶ /M, the Activity [20] was 24.2% and the Activity [21] was 0.01%. For the same molecule, the Activity [22] was 38.4%, the viability at 2 µM [23] was 8.46% and the Activity [24] was “Active”. For the same molecule, the Activity [25] was “Active”, the Activity [26] was 21.7% and the Activity [27] was “Active”. For the same molecule, the Ratio [28] was 10, the Activity [29] was “Active” and the Activity [30] was “Active”. The Activity [31] was 5.08%, the Activity [32] was 82.93% and the Ratio [33] was 10. For the same molecule, the Activity [34] was 3.8 M⁻¹ s⁻¹, the Activity [35] was 19.57% and the IC50 [36] was 1400 nM. The IC50 [37] was 3100 nM, the Activity [38] was 11.99% and the Activity [39] was 2 M⁻¹ s⁻¹. For the same molecule, the Activity [40] was 9.9 M⁻¹ s⁻¹, the Activity [41] was 51.04% and the Drug uptake [42] was “Active”. It also gave an IC50 [43] of 3500 nM and an Activity [44] of 68.64%.

— ChEMBL document CHEMBL2203053, “DNA binding acridine-thiazolidinone agents affecting intracellular glutathione” (Bioorg Med Chem, 2012)
